From ChEMBL document CHEMBL1156982, “New 3-methylquinoxaline-2-carboxamide 1,4-di-N-oxide derivatives as anti-Mycobacterium tuberculosis agents” (Bioorg Med Chem, 2010)
In brackets after ≈: the same amount, converted by molar mass.

What was measured:
[1] = system: Mycobacterium tuberculosis; assay: Antituberculosis activity against Mycobacterium tuberculosis H37Rv ATCC 27294 after 4 days by microplate alamar blue assay; type: functional; conditions: H37Rv ATCC 27294, 96 h
Method in brief: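 M. tuberculosis H37Rv (ATCC 27294) in BACTEC 12B medium, tested by Microplate Alamar Blue Assay across a range of lower concentrations. MIC is the lowest concentration giving a 90% reduction in fluorescence versus controls. Rifampicin was the reference.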

Vero = assay: Cytotoxicity against african green monkey Vero cells after 72 hrs by MTT assay; type: cell-based; conditions: Chlorocebus sabaeus
Method in brief: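 VERO cells were exposed to compound for 72 h. Viability was read from cellular conversion of MTT to formazan (CellTiter 96 non-radioactive proliferation assay), and the IC50 was determined.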

[2] = Selectivity ratio of IC50 for Vero cells to MIC for Mycobacterium tuberculosis H37Rv ATCC 27294; type: functional
Method in brief: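 SI is the ratio of the IC50 measured in VERO cells (72 h MTT) to the MIC against M. tuberculosis H37Rv (MABA, 90% fluorescence reduction). An SI of 10 or more counts as active at the second screening level.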

[3] = system: Mycobacterium tuberculosis; assay: Antituberculosis activity against Mycobacterium tuberculosis H37Rv ATCC 27294; type: functional

SMILES | MIC [1] [mg/L] | IC50 (Vero) [mg/L] | Selectivity ratio [2] | Activity [3]
Cc1c(C(=O)NCCc2ccccc2)[n+]([O-])c2cc(C(F)(F)F)ccc2[n+]1[O-] | 1.15 (≈ 2.95 µM) | > 30 | >26.019 | >=90%
COc1ccc(CCNC(=O)c2c(C)[n+]([O-])c3ccccc3[n+]2[O-])cc1 | 3.46 (≈ 9.8 µM) | > 30 | >8.6605 | >=90%
COc1ccc(CCNC(=O)c2c(C)[n+]([O-])c3ccc(F)cc3[n+]2[O-])cc1 | < 0.195 | > 30 | >153.84 | >=90%
COc1ccc(CCNC(=O)c2c(C)[n+]([O-])c3cc(F)c(F)cc3[n+]2[O-])cc1 | 2.06 (≈ 5.29 µM) | > 30 | >14.577 | >=90%
Cc1c(C(=O)NCc2ccccc2)[n+]([O-])c2cc(F)c(F)cc2[n+]1[O-] | 1.73 (≈ 5 µM) | 18.4 (≈ 53.2 µM) | 10.64 | >=90%
Cc1c(C(=O)NCCc2ccccc2)[n+]([O-])c2cc(Cl)c(Cl)cc2[n+]1[O-] | < 0.195 | > 30 | >153.84 | >=90%
Cc1c(C(=O)NCCc2ccccc2)[n+]([O-])c2cc(F)ccc2[n+]1[O-] | 0.504 (≈ 1.48 µM) | > 100 | >198.41 | >=90%
COc1ccc2c(c1)[n+]([O-])c(C(=O)NCc1ccccc1)c(C)[n+]2[O-] | 12.3 (≈ 36.4 µM) | – | – | >=90%
Cc1c(C(=O)NCc2ccccc2)[n+]([O-])c2cc(Cl)ccc2[n+]1[O-] | 0.433 (≈ 1.26 µM) | > 100 | >230.94 | >=90%
Cc1ccc2c(c1)[n+]([O-])c(C(=O)NCc1ccccc1)c(C)[n+]2[O-] | 4.21 (≈ 13 µM) | > 100 | >23.77 | >=90%
Cc1c(C(=O)NCCc2ccccc2)[n+]([O-])c2cc(F)c(F)cc2[n+]1[O-] | 0.517 (≈ 1.44 µM) | > 30 | >58.027 | >=90%
COc1ccc(CCNC(=O)c2c(C)[n+]([O-])c3ccc(Cl)cc3[n+]2[O-])cc1 | < 0.195 | > 30 | >153.84 | >=90%
COc1ccc(CCNC(=O)c2c(C)[n+]([O-])c3cc(Cl)c(Cl)cc3[n+]2[O-])cc1 | 0.454 (≈ 1.08 µM) | > 30 | >66.079 | >=90%
Cc1c(C(=O)NCc2ccccc2)[n+]([O-])c2cc(Cl)c(Cl)cc2[n+]1[O-] | < 0.2 | > 100 | >500 | >=90%
COc1ccc(CNC(=O)c2c(C)[n+]([O-])c3ccc(C(F)(F)F)cc3[n+]2[O-])cc1 | 0.999 (≈ 2.45 µM) | > 30 | >30.03 | >=90%
Cc1c(C(=O)NCc2ccccc2)[n+]([O-])c2cc(C(F)(F)F)ccc2[n+]1[O-] | 0.406 (≈ 1.08 µM) | > 100 | >246.3 | >=90%
COc1ccc(CNC(=O)c2c(C)[n+]([O-])c3ccccc3[n+]2[O-])cc1 | 2.85 (≈ 8.39 µM) | > 30 | >10.537 | >=90%
COc1ccc(CNC(=O)c2c(C)[n+]([O-])c3ccc(C)cc3[n+]2[O-])cc1 | 8.9 (≈ 25.2 µM) | > 30 | >3.3696 | >=90%
Cc1c(C(=O)NCc2ccccc2)[n+]([O-])c2cc(F)ccc2[n+]1[O-] | 1.52 (≈ 4.65 µM) | > 100 | >65.7 | >=90%

SMILES | MIC [1] [mg/L] | IC50 (Vero) [mg/L] | Selectivity ratio [2] | Activity [3]
COc1ccc(CNC(=O)c2c(C)[n+]([O-])c3cc(C)c(C)cc3[n+]2[O-])cc1 | > 100 | – | – | >=90%
Cc1c(C(=O)NCCc2ccccc2)[n+]([O-])c2ccccc2[n+]1[O-] | 3.05 (≈ 9.43 µM) | > 100 | >32.81 | >=90%
Cc1ccc2c(c1)[n+]([O-])c(C(=O)NCCc1ccccc1)c(C)[n+]2[O-] | 8.62 (≈ 25.6 µM) | > 100 | >11.6 | >=90%
Cc1cc2c(cc1C)[n+]([O-])c(C(=O)NCCc1ccccc1)c(C)[n+]2[O-] | 16.4 (≈ 46.6 µM) | – | – | >=90%
COc1ccc2c(c1)[n+]([O-])c(C(=O)NCCc1ccccc1)c(C)[n+]2[O-] | 13.7 (≈ 38.7 µM) | – | – | >=90%
Cc1c(C(=O)NCCc2ccccc2)[n+]([O-])c2cc(Cl)ccc2[n+]1[O-] | < 0.2 | > 100 | >500 | >=90%
COc1ccc(CCNC(=O)c2c(C)[n+]([O-])c3ccc(C(F)(F)F)cc3[n+]2[O-])cc1 | 1.43 (≈ 3.39 µM) | > 30 | >21.023 | >=90%
COc1ccc(CNC(=O)c2c(C)[n+]([O-])c3ccc(OC)cc3[n+]2[O-])cc1 | 12 (≈ 32.5 µM) | – | – | >=90%
COc1ccc(CCNC(=O)c2c(C)[n+]([O-])c3ccc(OC)cc3[n+]2[O-])cc1 | 16.9 (≈ 44 µM) | – | – | >=90%
COc1ccc(CNC(=O)c2c(C)[n+]([O-])c3ccc(Cl)cc3[n+]2[O-])cc1 | – | – | – | >=90%
Cc1c(C(=O)NCc2ccccc2)[n+]([O-])c2ccccc2[n+]1[O-] | 2.61 (≈ 8.42 µM) | > 100 | >38.372 | >=90%
Cc1cc2c(cc1C)[n+]([O-])c(C(=O)NCc1ccccc1)c(C)[n+]2[O-] | > 100 | – | – | >=90%
COc1ccc(CCNC(=O)c2c(C)[n+]([O-])c3ccc(C)cc3[n+]2[O-])cc1 | 8.85 (≈ 24.1 µM) | > 30 | >3.389 | >=90%
COc1ccc(CCNC(=O)c2c(C)[n+]([O-])c3cc(C)c(C)cc3[n+]2[O-])cc1 | > 100 | – | – | >=90%
COc1ccc(CNC(=O)c2c(C)[n+]([O-])c3cc(Cl)c(Cl)cc3[n+]2[O-])cc1 | – | – | – | >=90%
COc1ccc(CNC(=O)c2c(C)[n+]([O-])c3ccc(F)cc3[n+]2[O-])cc1 | 1.51 (≈ 4.22 µM) | > 30 | >19.893 | >=90%
COc1ccc(CNC(=O)c2c(C)[n+]([O-])c3cc(F)c(F)cc3[n+]2[O-])cc1 | 0.764 (≈ 2.04 µM) | 16.6 (≈ 44.2 µM) | 21.734 | >=90%
CO[C@H]1/C=C/O[C@@]2(C)Oc3c(C)c(O)c4c(O)c(c(/C=N/N5CCN(C)CC5)c(O)c4c3C2=O)NC(=O)/C(C)=C\C=C\[C@H](C)[C@H](O)[C@@H](C)[C@@H](O)[C@@H](C)[C@H](OC(C)=O)[C@@H]1C [RIFAMPIN] | 0.015 (≈ 0.0182 µM) | > 100 | >800 | –
